These results are taken from ChEMBL document CHEMBL5357037, “Scaffold hopping based designing of selective ALDH1A1 inhibitors to overcome cyclophosphamide resistance: synthesis and biological evaluation” (RSC Med Chem, 2024).

Active and inactive are the calls of the source. The calls are words filed in the database; no cut-off is given here.

Data set [1] has as its system MIA PaCa-2. Briefly: Reversal of Mafosfamide resistance in human MIAPaCa-2 cells assessed as increase in Mafosfamide sensitivity by measuring reduction in cell viability measured after 19 hrs in presence of Mafosfamide by MTT assay. Format: functional, cell-based. The procedure, abridged:
(§1)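 A549 and MIA PaCa-2 cells, chosen for high ALDH1A1 expression, were obtained from NCCS. Viability was measured by MTT. Combination arms paired mafosfamide with ALDH1A1 inhibitors. Combination indices were calculated with the Chou–Talalay equation.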

The subject of data set [2] is A549. Briefly: Reversal of Mafosfamide resistance in human A549 cells assessed as increase in Mafosfamide sensitivity by measuring reduction in cell viability measured after 19 hrs in presence of Mafosfamide by MTT assay. The data set is classed as functional, cell-based. The procedure, abridged:
as §1
(In general: Formazan colour is commonly taken as a measure of viable cells.)

Data set [3] has as its target T1, Aldehyde dehydrogenase, dimeric NADP-preferring (Homo sapiens, UniProt P30838).
T1 sequence (P30838 whole entry): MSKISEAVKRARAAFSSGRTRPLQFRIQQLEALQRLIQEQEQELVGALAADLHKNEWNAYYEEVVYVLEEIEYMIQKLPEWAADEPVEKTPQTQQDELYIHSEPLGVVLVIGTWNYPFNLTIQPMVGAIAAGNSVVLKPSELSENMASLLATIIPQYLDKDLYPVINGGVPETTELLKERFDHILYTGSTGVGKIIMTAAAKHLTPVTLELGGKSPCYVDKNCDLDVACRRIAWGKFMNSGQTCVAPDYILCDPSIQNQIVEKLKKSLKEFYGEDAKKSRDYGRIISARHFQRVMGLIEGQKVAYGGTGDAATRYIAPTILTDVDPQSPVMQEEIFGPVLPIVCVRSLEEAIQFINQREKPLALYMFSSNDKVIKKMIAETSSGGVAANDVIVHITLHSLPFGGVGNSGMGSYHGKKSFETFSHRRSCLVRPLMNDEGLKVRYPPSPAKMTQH
Briefly: Inhibition of human ALDH3A1 using 4-nitrobenzaldehyde as substrate preincubated with enzyme for 15 mins followed by substrate addition in presence of NAD+ and measured for 5 mins by spectrophotometric analysis. The procedure, abridged: (§2)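 Human recombinant ALDH1A1, ALDH2 or ALDH3A1 preincubated with test compounds for 15 min at 25 °C. NADH absorbance read kinetically for 5 min. IC50 fitted from five concentrations vs %inhibition. Single-point final concentrations were 10 μM for ALDH1A1 and 100 μM for ALDH2 and ALDH3A1.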

The test system of data set [4] is MIA PaCa-2. Put plainly: Synergistic anticancer activity against human MIAPaCa-2 cells assessed as combination index incubated for 19 hrs in presence of Mafosfamide by MTT assay. The data set is classed as functional. A digest of the protocol:
as §1

Data set [5] concerns MIA PaCa-2. Briefly: Anticancer activity against human MIAPaCa-2 cells assessed as reduction in cell viability at 315 uM incubated for 19 hrs by MTT assay. Format: functional, cell-based.
Data set [6] can be described thus: Lipid-water partition coefficient, logP of the compound. Format: physicochemical.
Data set [7] deals with T2, Aldehyde dehydrogenase 1A1 (Homo sapiens, UniProt P00352).
T2 sequence (P00352 whole entry): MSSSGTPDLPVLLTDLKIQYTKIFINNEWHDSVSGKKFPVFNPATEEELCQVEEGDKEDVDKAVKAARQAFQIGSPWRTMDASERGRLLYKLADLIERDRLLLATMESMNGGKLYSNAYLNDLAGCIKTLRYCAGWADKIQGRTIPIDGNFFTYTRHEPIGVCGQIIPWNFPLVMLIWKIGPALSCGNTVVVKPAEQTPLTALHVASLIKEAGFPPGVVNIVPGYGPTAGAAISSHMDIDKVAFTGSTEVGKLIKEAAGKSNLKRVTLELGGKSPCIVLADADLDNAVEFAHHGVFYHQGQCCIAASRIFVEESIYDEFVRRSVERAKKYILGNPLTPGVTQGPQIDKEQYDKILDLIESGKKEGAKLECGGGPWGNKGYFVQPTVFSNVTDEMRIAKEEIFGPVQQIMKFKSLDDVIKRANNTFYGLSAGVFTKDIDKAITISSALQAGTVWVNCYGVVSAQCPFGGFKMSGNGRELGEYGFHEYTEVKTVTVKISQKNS
Put plainly: Inhibition of human ALDH1A1 using propionaldehyde as substrate preincubated with enzyme for 15 mins followed by substrate addition in presence of NAD+ and measured for 5 mins by spectrophotometric analysis. A digest of the protocol: as §2

Data set [8] concerns A549. Put plainly: Synergistic anticancer activity against human A549 cells assessed as combination index incubated for 19 hrs in presence of Mafosfamide by MTT assay. The data set is classed as functional. The procedure, abridged:
as §1

For data set [9], the target named is T3, Aldehyde dehydrogenase, mitochondrial (Homo sapiens, UniProt P05091).
T3 sequence (P05091 whole entry): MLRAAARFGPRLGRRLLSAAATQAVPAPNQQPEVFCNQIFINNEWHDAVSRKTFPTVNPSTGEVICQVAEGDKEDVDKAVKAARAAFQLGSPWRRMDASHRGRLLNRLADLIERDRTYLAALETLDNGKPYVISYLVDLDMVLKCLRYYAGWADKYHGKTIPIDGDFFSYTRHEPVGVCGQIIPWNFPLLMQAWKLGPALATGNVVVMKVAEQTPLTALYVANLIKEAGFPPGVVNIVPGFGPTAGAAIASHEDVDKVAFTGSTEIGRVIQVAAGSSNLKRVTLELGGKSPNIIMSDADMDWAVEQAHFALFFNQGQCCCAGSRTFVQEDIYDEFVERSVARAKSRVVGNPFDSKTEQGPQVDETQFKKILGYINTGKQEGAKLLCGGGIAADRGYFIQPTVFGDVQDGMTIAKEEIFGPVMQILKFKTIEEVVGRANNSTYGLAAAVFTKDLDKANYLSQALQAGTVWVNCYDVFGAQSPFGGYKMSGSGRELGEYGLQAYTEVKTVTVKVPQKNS
Briefly: Inhibition of human ALDH2 using acetaldehyde as substrate preincubated with enzyme for 15 mins followed by substrate addition in presence of NAD+ and measured for 5 mins by spectrophotometric analysis. A digest of the protocol:
as §2

For data set [10], the system named is A549. Briefly: Anticancer activity against human A549 cells assessed as reduction in cell viability at 370 uM incubated for 19 hrs by MTT assay. The data set is classed as functional, cell-based.
Data set [11] concerns A549. Put plainly: Anticancer activity against human A549 cells assessed as reduction in cell viability incubated for 19 hrs by MTT assay. Format: functional, cell-based. The procedure, abridged: as §1
Data set [12] deals with MIA PaCa-2. Put plainly: Anticancer activity against human MIAPaCa-2 cells assessed as reduction in cell viability incubated for 19 hrs by MTT assay. The data set is classed as functional, cell-based. The procedure, abridged:
as §1

The target of data set [13] is T4, Aldehyde dehydrogenase, dimeric NADP-preferring (Homo sapiens) (UniProt P30838).
T4 sequence (whole entry): T1 sequence (P30838 whole entry)
Put plainly: Inhibition of human ALDH3A1 using 4-nitrobenzaldehyde as substrate at 100 uM preincubated with enzyme for 15 mins followed by substrate addition in presence of NAD+ and measured for 5 mins by spectrophotometric analysis. As to conditions: time 20.0 min. A digest of the protocol: as §2

Data set [14] has as its target T5, Aldehyde dehydrogenase 1A1 (Homo sapiens) (UniProt P00352).
T5 sequence (whole entry): T2 sequence (P00352 whole entry)
Put plainly: Inhibition of human ALDH1A1 using propionaldehyde as substrate at 10 uM preincubated with enzyme for 15 mins followed by substrate addition in presence of NAD+ and measured for 5 mins by spectrophotometric analysis. The conditions noted are these: time 20.0 min. A digest of the protocol: as §2

For data set [15], the target named is T6, Aldehyde dehydrogenase, mitochondrial (Homo sapiens) (UniProt P05091).
T6 sequence (whole entry): T3 sequence (P05091 whole entry)
Put plainly: Inhibition of human ALDH2 using acetaldehyde as substrate at 100 uM preincubated with enzyme for 15 mins followed by substrate addition in presence of NAD+ and measured for 5 mins by spectrophotometric analysis. The conditions noted are these: time 20.0 min. The procedure, abridged:
as §2

Turning to `CC(C)CCn1c(CN2CCN(C(=O)C3CC3)CC2)nc2c1c(=O)n(C)c(=O)n2C`, the outcome in [1] and in data set [2] was Active.

The IC50 is the concentration that gives 50% inhibition. What is called logP is the decadic logarithm of the partition coefficient of the neutral form, usually between octanol and water. Take `Clc1ccc(-c2nc3ccccc3n2Cc2ccccc2)cc1`: the IC50 result was “Not Active” in [3], 0.32 µM in data set [7] and “Not Active” in data set [9]. Moreover, the CI in [4] was found to be 0.98; in [8], 0.91. Also, the result in data set [5], in data set [1], in [2] and in data set [10] was Active. This compound also showed a lipophilicity (logP) in data set [6] of 4.73.

For `CN(C)c1ccc(-c2nc3ccccc3n2Cc2ccccc2)cc1`, the IC50 result was “Not Active” in data set [3], 0.55 µM in data set [7] and “Not Active” in data set [9]. In addition, the outcome in data set [11] and in [12] was inactive. Besides, the figures for the CI in [4] and in [8] were 0.81 and 0.69, respectively. In addition, the logP in data set [6] stood at 4.17. The outcome in [1] and in [2] was Active.

With `COc1ccc(-c2nc3ccccc3n2Cc2ccccc2)cc1`, the IC50 result in data set [3] was “Not Active”; in [7] it was 1.63 µM; in [9] it was “Not Active”. In addition, the result in data set [11] and in [12] was inactive. For the same compound, the CI is 0.84 in data set [4] and 0.74 in data set [8]. The compound further returned a logP in data set [6] of 4.19. The outcome in data set [1] and in [2] was Active.

For the compound `CN(C)c1ccc(Cn2c(-c3ccc(N(C)C)cc3)nc3ccccc32)cc1`, the inhibition entry in data set [13], in [14] and in [15] was “inactive” in each case. Besides, the logP in data set [6] was found to be 4.02.

As for `c1ccc(Cn2c(-c3ccccc3)nc3ccccc32)cc1`, the IC50 in [3] (read-out: IC50) was 98.3 µM; in data set [7], 8.67 µM; in data set [9] (read-out: IC50) it was 95.6 µM. For the same compound, in data set [6], the logP amounted to 4.19.
